Measured values published in ChEMBL document CHEMBL2010758, “Antidotes to anthrax lethal factor intoxication. Part 3: Evaluation of core structures and further modifications to the C2-side chain” (Bioorg Med Chem Lett, 2012).
Active and inactive are the calls of the source. The rule behind the calls is not given here.

Tests used:
[1] = biological target: Stromelysin-1 (Homo sapiens, UniProt P08254); experiment: Inhibition of MMP-3 using OmniMMP as substrate
[2] = biological target: Cytochrome P450 2D6 (Homo sapiens, UniProt P10635); experiment: Inhibition of CYP2D6; assay type: ADME
[3] = Stability of the compound in presence of UGT; assay type: ADME
How it was run: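 UGT (glucuronidation) stability assay, incubated for 30 min. Result given as percent of compound remaining at t = 30 min.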

[4] = test system: Rattus norvegicus; experiment: Inhibition of Anthrax LT-induced toxicity in Fischer 344 rat assessed as increase in survival at 2.5 mg/kg, iv administered 20 to 30 mins after LT challenge; assay type: functional, organism-based; set-up: dose 2.5 mg/kg
[5] = test system: Plasma; experiment: Stability in plasma assessed as compound remaining at 3 hrs; assay type: ADME, cell-free
How it was run: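 Compound incubated in plasma. Result given as percent of compound remaining at 3 hours.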

[6] = test system: Rattus norvegicus; experiment: Inhibition of Anthrax LT-induced toxicity in Fischer 344 rat assessed as increase in survival at 5 mg/kg, iv administered 20 to 30 mins after LT challenge; assay type: functional, organism-based; set-up: dose 5 mg/kg
[7] = Stability in rat liver microsomes assessed as compound remaining at 30 mins; assay type: ADME, Microsome; conditions: read-out: Stability
How it was run: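 Compound incubated with rat liver microsomes for 30 min. Result given as percent of parent compound remaining at t = 30 min.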

[8] = biological target: Matrix metalloproteinase-9 (Homo sapiens, UniProt P14780); experiment: Inhibition of MMP-9 using OmniMMP as substrate
[9] = biological target: Voltage-gated inwardly rectifying potassium channel KCNH2 (Homo sapiens, UniProt Q12809); experiment: Inhibition of human ERG by fluorescence polarization assay
[10] = test system: RAW264.7; experiment: Cytotoxicity against mouse RAW264.7 cells by MTT assay; assay type: cell-based
[11] = biological target: Macrophage metalloelastase (Homo sapiens, UniProt P39900); experiment: Inhibition of MMP-12 using OmniMMP as substrate
[12] = Lipophilicity, Log D of the compound; assay type: physicochemical; conditions: octanol/water
[13] = biological target: Matrix metalloproteinase-14 (Homo sapiens, UniProt P50281); experiment: Inhibition of MMP-14 using OmniMMP as substrate
[14] = biological target: T1, Interstitial collagenase (Homo sapiens, UniProt P03956); experiment: Inhibition of MMP-1 using OmniMMP as substrate
T1 sequence (P03956 whole entry): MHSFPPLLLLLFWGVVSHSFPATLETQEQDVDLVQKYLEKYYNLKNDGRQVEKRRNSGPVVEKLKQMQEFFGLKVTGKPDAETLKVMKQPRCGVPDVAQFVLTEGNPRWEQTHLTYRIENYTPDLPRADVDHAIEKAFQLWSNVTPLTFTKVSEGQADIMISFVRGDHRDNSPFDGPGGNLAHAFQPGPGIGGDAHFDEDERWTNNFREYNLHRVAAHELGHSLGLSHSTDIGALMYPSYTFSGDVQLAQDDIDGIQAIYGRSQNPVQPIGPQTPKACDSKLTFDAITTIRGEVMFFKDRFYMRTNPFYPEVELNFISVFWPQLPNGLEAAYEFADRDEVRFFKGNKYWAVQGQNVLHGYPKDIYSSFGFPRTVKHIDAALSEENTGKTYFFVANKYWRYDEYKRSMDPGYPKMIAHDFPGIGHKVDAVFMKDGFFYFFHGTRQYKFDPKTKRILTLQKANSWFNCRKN

[15] = biological target: T2, Lethal factor (Bacillus anthracis, UniProt P15917); experiment: Inhibition of N-terminal 6-histine tagged Bacillus anthracis LF 263-C terminal catalytic domain using MCA-KKVYPYPME-Dap(Dnp)-NH2 as substrate after 4 hrs by FRET analysis
T2 sequence (P15917 whole entry): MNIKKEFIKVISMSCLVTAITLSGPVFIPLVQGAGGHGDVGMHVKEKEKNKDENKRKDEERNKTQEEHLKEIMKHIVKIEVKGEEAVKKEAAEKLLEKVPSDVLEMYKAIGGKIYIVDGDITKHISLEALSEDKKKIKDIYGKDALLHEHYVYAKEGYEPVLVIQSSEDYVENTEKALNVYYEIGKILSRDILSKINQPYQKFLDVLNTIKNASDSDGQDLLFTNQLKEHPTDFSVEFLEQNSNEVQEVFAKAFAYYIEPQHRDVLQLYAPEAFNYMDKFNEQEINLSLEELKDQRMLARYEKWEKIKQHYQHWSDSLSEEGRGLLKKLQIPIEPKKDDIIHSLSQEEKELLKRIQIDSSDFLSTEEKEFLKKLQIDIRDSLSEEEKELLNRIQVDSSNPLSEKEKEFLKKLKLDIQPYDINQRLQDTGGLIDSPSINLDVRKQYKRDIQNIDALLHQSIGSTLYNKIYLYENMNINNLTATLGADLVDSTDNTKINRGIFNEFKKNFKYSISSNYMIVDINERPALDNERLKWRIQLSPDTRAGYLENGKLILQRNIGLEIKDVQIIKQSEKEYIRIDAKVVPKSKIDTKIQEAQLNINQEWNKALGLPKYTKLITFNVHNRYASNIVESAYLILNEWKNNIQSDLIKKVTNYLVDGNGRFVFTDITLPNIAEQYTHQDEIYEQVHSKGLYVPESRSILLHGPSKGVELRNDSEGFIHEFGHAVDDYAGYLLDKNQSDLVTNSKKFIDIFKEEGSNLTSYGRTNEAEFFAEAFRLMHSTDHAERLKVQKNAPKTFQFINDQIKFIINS

[16] = test system: Rattus norvegicus; experiment: Inhibition of Anthrax LT-induced toxicity in Fischer 344 rat assessed as increase in survival at 1.25 mg/kg, iv administered 20 to 30 mins after LT challenge; assay type: functional, organism-based; set-up: dose 1.25 mg/kg
[17] = test system: Oryctolagus cuniculus; experiment: Tmax in NZW rabbit at 10 mg/kg, sc; assay type: ADME, organism-based; set-up: dose 10 mg/kg, route subcutaneous; conditions: in vivo
How it was run: (§1)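 Single subcutaneous dose of 10 mg/kg given to NZW rabbits in DMSO:PEG400:pH 6 citrate buffer (2:10:88). Plasma drug levels were followed over time, including a 12 h sample. Tmax, Cmax, terminal (β) half-life and AUC to infinity were derived from the plasma concentration–time profile.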

[18] = test system: Oryctolagus cuniculus; experiment: Cmax in NZW rabbit at 10 mg/kg, sc; assay type: ADME, organism-based; set-up: dose 10 mg/kg, route subcutaneous; conditions: in vivo; how it was run: as §1
[19] = test system: Oryctolagus cuniculus; experiment: Terminal half life in NZW rabbit at 10 mg/kg, sc; assay type: ADME, organism-based; set-up: dose 10 mg/kg, route subcutaneous; conditions: in vivo; how it was run: as §1
[20] = test system: Oryctolagus cuniculus; experiment: AUC (infinity) in NZW rabbit at 10 mg/kg, sc; assay type: ADME, organism-based, Plasma; set-up: time infinity, dose 10 mg/kg, route subcutaneous; conditions: in vivo; how it was run: as §1
[21] = Plasma concentration in NZW rabbit at 10 mg/kg, sc at 12 hrs; assay type: ADME, organism-based, Oryctolagus cuniculus; set-up: dose 10 mg/kg, route subcutaneous; how it was run: as §1

Chain of Cytochrome P450 2D6 (P10635 whole entry): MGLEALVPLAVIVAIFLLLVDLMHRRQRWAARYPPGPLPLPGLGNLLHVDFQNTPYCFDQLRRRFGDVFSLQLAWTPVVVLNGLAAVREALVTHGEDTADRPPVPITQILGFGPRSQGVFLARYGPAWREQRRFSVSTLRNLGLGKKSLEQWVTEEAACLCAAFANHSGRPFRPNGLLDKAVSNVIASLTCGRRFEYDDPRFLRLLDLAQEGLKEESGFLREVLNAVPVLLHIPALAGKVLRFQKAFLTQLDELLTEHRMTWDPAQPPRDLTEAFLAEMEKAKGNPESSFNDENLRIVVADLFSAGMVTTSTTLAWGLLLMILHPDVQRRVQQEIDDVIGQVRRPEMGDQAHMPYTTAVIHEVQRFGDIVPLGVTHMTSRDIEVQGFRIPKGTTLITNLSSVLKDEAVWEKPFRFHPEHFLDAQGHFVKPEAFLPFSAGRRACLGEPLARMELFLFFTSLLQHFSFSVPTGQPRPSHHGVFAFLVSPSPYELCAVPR
Chain of Matrix metalloproteinase-9 (P14780 whole entry): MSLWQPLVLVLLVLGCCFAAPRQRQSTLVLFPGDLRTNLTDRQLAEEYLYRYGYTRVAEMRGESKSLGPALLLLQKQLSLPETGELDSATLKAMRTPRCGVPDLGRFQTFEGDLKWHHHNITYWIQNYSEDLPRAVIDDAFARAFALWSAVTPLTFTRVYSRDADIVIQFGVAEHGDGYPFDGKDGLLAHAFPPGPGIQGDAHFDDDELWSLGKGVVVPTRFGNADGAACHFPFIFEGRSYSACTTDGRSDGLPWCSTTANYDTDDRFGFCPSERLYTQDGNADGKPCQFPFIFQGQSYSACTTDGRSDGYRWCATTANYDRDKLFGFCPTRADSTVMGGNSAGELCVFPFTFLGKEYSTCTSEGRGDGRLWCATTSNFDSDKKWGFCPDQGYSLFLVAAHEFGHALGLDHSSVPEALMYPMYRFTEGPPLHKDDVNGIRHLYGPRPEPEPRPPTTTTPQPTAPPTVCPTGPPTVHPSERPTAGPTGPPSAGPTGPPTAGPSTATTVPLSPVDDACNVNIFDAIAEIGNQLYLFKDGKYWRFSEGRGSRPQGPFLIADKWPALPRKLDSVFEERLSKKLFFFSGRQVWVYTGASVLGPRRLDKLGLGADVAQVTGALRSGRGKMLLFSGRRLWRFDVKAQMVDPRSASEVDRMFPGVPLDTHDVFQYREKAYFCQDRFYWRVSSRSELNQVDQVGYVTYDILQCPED
Chain of Stromelysin-1 (P08254 whole entry): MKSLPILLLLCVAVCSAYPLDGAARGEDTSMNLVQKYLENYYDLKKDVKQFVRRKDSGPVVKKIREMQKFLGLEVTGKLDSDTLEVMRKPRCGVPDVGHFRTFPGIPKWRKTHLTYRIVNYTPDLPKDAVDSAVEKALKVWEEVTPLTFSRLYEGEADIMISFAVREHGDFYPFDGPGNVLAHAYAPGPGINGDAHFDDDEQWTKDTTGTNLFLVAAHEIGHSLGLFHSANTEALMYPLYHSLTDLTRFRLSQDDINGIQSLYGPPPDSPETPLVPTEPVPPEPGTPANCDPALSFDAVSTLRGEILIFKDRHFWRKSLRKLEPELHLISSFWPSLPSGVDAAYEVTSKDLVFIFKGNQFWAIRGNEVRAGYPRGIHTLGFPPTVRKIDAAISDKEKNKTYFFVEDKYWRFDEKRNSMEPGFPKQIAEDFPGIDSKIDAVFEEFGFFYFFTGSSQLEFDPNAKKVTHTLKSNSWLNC
Chain of Macrophage metalloelastase (P39900 whole entry): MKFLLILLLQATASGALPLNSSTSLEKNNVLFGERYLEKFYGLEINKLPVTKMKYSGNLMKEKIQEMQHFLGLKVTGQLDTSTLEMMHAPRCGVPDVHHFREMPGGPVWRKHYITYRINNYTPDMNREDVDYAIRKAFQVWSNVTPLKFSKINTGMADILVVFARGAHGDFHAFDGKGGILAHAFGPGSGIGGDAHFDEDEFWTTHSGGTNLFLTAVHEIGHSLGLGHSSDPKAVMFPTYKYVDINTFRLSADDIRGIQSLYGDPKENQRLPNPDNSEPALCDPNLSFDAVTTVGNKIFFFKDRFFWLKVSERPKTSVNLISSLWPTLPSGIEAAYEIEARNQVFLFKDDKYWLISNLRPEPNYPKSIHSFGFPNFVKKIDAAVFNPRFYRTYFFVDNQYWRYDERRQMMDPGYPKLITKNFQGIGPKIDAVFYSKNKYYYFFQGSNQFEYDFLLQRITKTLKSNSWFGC
Chain of Voltage-gated inwardly rectifying potassium channel KCNH2 (Q12809 whole entry): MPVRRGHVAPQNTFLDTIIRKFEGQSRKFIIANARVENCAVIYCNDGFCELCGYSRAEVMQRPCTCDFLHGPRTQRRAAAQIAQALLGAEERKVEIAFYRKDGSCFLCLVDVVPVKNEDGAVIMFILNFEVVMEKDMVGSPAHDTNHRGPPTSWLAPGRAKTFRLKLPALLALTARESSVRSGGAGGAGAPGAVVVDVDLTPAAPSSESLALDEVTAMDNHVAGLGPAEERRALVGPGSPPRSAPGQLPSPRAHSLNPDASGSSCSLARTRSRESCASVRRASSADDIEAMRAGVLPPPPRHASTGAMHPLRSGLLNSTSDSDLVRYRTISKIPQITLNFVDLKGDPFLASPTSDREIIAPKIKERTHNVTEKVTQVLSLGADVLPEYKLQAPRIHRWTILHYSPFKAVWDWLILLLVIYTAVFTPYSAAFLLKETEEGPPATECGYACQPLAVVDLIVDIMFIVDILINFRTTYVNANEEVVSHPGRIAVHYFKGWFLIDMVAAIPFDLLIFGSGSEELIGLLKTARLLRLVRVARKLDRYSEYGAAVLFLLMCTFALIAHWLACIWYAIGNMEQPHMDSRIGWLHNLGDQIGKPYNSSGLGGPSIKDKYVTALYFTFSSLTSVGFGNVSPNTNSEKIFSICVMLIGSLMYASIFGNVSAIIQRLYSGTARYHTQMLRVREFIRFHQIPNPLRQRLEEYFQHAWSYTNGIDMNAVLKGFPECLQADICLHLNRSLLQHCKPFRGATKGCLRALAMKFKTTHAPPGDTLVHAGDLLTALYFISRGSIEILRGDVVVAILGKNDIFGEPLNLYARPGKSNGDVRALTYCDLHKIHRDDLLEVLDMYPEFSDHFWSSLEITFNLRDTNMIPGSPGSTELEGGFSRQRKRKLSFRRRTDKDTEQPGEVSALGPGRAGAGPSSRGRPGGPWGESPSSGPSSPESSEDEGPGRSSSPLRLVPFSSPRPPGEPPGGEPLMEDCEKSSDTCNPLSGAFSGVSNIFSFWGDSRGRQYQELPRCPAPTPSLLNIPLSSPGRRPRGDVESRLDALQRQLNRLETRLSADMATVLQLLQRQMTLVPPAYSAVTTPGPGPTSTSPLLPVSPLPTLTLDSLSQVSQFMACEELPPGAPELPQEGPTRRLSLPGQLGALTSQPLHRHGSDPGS

| SMILES | Ki [1] [µM] | IC50 [2] [µM] | Stability [3] [%] | inhibition [4] | Stability [5] [%] | Survival increase (active/not active) [6] | remaining at 0.5 h [7] [%] | Ki [8] [µM] | CC50 [10] [µM] | Ki [11] [µM] | logD [12] | Ki [13] [µM] | Ki [14] [µM] | Ki [15] [nM] | other results |
| --- | --- | --- | --- | --- | --- | --- | --- | --- | --- | --- | --- | --- | --- | --- | --- |
| Cc1cc(N[C@H](CCCCNCc2ccc(F)cc2)C(=O)NO)cc(C)c1F | > 50 | 1.35 | 38 | Active | 90 | Active | 60 | > 50 | 61 | > 50 | 2.3 | > 50 | > 50 |  | IC50 [9]: 1.23 µM |
| CO[C@H](C[C@H](CCCCNCc1ccc(F)cc1)C(=O)NO)c1ccc(F)cc1 | > 50 |  | 99 |  |  | Active | 91 | 21 | 55 | 2.3 | 2.4 | > 50 | 33 |  |  |
| Cc1cc(O[C@H](CCCCNCc2ccc(F)cc2)C(=O)NO)cc(C)c1F | > 50 | 0.23 | 76 |  | 61 | inactive | 3 | > 50 | 26 | > 50 | 3.1 | > 50 | > 50 |  | IC50 [9]: 0.79 µM |
| Cc1cc(C[C@H](CCCCNCc2ccc(F)cc2)C(=O)NO)cc(C)c1F | > 50 | 0.02 | 79 | Active | 100 | Active | 18 | > 50 | 16 | > 50 | 2.2 | > 50 | > 50 |  | IC50 [9]: 4.65 µM |
| Cc1cc(C[C@H](CCCCN[C@H](C)c2ccc(F)cc2)C(=O)NO)cc(C)c1F |  |  |  |  |  |  |  |  |  |  |  |  |  | 0.3 |  |
| Cc1cc(C[C@H](CCCCN[C@@H](C)c2ccc(F)cc2)C(=O)NO)cc(C)c1F |  |  |  |  |  |  |  |  |  |  |  |  |  | 0.49 |  |
| CC[C@@H](NCCCC[C@@H](Cc1cc(C)c(F)c(C)c1)C(=O)NO)c1ccc(F)cc1 |  |  |  |  |  |  |  |  |  |  |  |  |  | 0.04 |  |
| CC[C@H](NCCCC[C@@H](Cc1cc(C)c(F)c(C)c1)C(=O)NO)c1ccc(F)cc1 |  |  |  |  |  |  |  |  |  |  |  |  |  | 0.11 |  |
| Cc1cc(C[C@H](CCCCN[C@H](CC(C)C)c2ccc(F)cc2)C(=O)NO)cc(C)c1F |  |  |  |  |  |  |  |  |  |  |  |  |  | 0.23 |  |
| Cc1cc(C[C@H](CCCCN[C@@H](CC(C)C)c2ccc(F)cc2)C(=O)NO)cc(C)c1F |  |  |  |  |  |  |  |  |  |  |  |  |  | 1.3 |  |
| Cc1cc(C[C@H](CCCCN[C@H](Cc2ccccc2)c2ccc(F)cc2)C(=O)NO)cc(C)c1F |  |  |  |  |  |  |  |  |  |  |  |  |  | 0.6 |  |
| Cc1cc(C[C@H](CCCCN[C@@H](Cc2ccccc2)c2ccc(F)cc2)C(=O)NO)cc(C)c1F |  |  |  |  |  |  |  |  |  |  |  |  |  | 2 |  |
| CCC(NCCCC[C@@H](Cc1cc(C)c(F)c(C)c1)C(=O)NO)c1ccc(F)cc1 (mixture of isomers) | > 50 | 0.08 | 100 | Active | 95 | Active | 55 | > 50 | 15 | > 50 | 2.9 | > 50 | > 50 | 0.31 | inhibition [16]: Active |
| CCC(NCCCC[C@@H](Nc1cc(C)c(F)c(C)c1)C(=O)NO)c1ccc(F)cc1 (mixture of isomers) | > 50 | 0.24 | 74 | Active | 84 | Active | 75 | > 50 | 32 | > 50 | 3.3 | > 50 | > 50 | 0.17 | inhibition [16]: inactive; IC50 [9]: 0.95 µM |
| CCC(NCCCC[C@@H](Oc1cc(C)c(F)c(C)c1)C(=O)NO)c1ccc(F)cc1 (mixture of isomers) | > 50 |  | 75 |  | 38 | Active | 7 | > 50 | 21 | > 50 | 3.3 | > 50 | > 50 | 1 |  |
| CCC(NCCCC[C@@H](C[C@@H](OC)c1ccc(F)cc1)C(=O)NO)c1ccc(F)cc1 (mixture of isomers) | 31 | 0.16 | 100 | Active | 94 | Active | 75 | 11 | 35 | 12 | 2.9 | > 50 | 47 | 0.27 | Tmax [17]: 0.3 h; Cmax [18]: 1300 nM; beta t1/2 [19]: 5.3 h; AUC [20]: 2637.6 ng·h/mL; concentration at 12 h [21]: 79 nM |
